# Measured values from different studies.
# Protocols differ between the studies behind these lines.
# Observed: cell growth or viability
SMILES,cell line,method,time,IC50 [µM]
Cn1nnc2c(C(N)=O)ncn2c1=O,U-118-MG,MTT,72 h,944
CC(C)c1cc(C(=O)N2Cc3ccccc3C2)c(O)c2ccoc12,UMUC3,ATP luminescence,72 h,71.6
COc1cc(/C=C/C(=O)/C=C/c2cn(-c3ccccc3)nc2-c2ccccc2)cc(OC)c1O,LLC-PK1,MTT,72 h,10.2
O=C(Nc1ccc(CN2CCOCC2)c(C(F)(F)F)c1)c1ccc(C#Cc2cccc3cnccc23)cn1,IMR-90,MTT,,> 180
COc1cc(/C=C/C(=O)/C=C/c2c(C)nn(-c3cccc([N+](=O)[O-])c3)c2Cl)cc(OC)c1OC,LLC-PK1,MTT,72 h,5.93
CC(C)c1cc(C(=O)N2Cc3ccccc3C2)c(O)c2c1C(=O)C(F)C2 (stereo not shown),UMUC3,ATP luminescence,72 h,69.9
Cc1cc(-c2nc(C(=O)Nc3cc4oc(N5CCOCC5)nc4nc3N3CC[C@@H](O)C3)co2)ccn1,SU-DHL-4,,5 days,> 10
CC(C)c1cc(C(=O)N2Cc3ccccc3C2)c(O)c2c1CCCC2=O,UMUC3,ATP luminescence,72 h,> 100
Cc1ncn2c(=O)n(C)nnc12,U-118-MG,resazurin,7 days,7
COc1cc2c(Oc3ccc(NC(=O)C4(C(=O)Nc5ccc(F)cc5)CC4)cc3F)ccnc2cc1OCCCN1CCOCC1,RD,,72 h,0.22
COc1ccc(-c2nn(-c3ccc(S(C)(=O)=O)cc3)cc2C=N/N=c2\[nH]c(-c3ccc([N+](=O)[O-])cc3)cs2)cc1,F180,MTT,48 h,28.5
COc1cc(/C=C/C(=O)/C=C/c2cn(-c3ccccc3)nc2-c2ccccc2)ccc1O,LLC-PK1,MTT,72 h,15.8
O=C(/C=C/c1ccc(O)c(O)c1)O[C@@H]1C[C@](O)(C(=O)O)C[C@@H](O)[C@H]1O,RD,WST-1,48 h,30.1
CNC(=O)c1ccc(N2C(=S)N(c3cnc(C#N)c(C(F)(F)F)c3)C(=O)C23CCC3)cc1F,LAPC4,ATP luminescence,6 days,1.1
CC(C)c1cc(C(=O)N2Cc3ccccc3C2)c(O)c2cc[nH]c12,UMUC3,ATP luminescence,72 h,> 100
CC(C)Cc1ccc(-c2nn(-c3ccc(S(C)(=O)=O)cc3)cc2/C=N\N=C2/NC(=O)CS2)cc1,F180,MTT,48 h,44.6
C[C@@H](Oc1cc(-c2cnn(C3CCNCC3)c2)cnc1N)c1c(Cl)ccc(F)c1Cl,RD,,72 h,0.49
COc1ccc(/C=C/C(=O)/C=C/c2c(C)nn(-c3ccccc3)c2Cl)cc1O,LLC-PK1,MTT,72 h,16.1
CC(C)/N=C1\c2cc(C(N)=O)nc3c(N)c(Cl)c(N)c(c23)N1C,HCC44,,,0.5
O=Cc1ccc(CO)o1,RD,WST-1,48 h,60.6
CN1/C(=N/c2ccc(Cl)cc2)c2cc(C(N)=O)nc3c(N)c(Cl)c(N)c1c23,HCC44,,,23.2
CN(C)C/C=C/C(=O)Nc1cc2c(Nc3ccc(F)c(Cl)c3)ncnc2cc1O[C@H]1CCOC1,Caco-2,MTT,72 h,3.1
COc1cc(Nc2nccc(-c3cnn4nc(OC)ccc34)n2)cc(C(F)(F)F)c1,NCI-H1581,ATP luminescence,,0.41
O=c1[nH]cc(F)c(=O)[nH]1,RD,WST-1,48 h,21.1
C[C@]12CC[C@H](O)CC1=CC[C@@H]1[C@@H]2CC[C@]2(C)C(n3cnc4ccccc43)=CC[C@@H]12,LAPC4,MTT,7 days,4
CNC(=O)c1cccc2cc(Oc3ccnc4cc(OCC5(N)CC5)c(OC)cc34)ccc12,Swiss-3T3,SRB,,0.064
CC(C)Cc1ccc(-c2nn(-c3ccc(S(C)(=O)=O)cc3)cc2/C=N/N=c2\[nH]c(-c3ccc([N+](=O)[O-])cc3)cs2)cc1,F180,MTT,48 h,23.6
CC(C)C[C@H](NC(=O)[C@H](Cc1ccccc1)NC(=O)c1cnccn1)B(O)O,LoVo,ATP luminescence,,0.015
CC(C)c1cc(C(=O)N2Cc3ccccc3C2)c(O)c2cn[nH]c12,UMUC3,ATP luminescence,72 h,> 100
COc1cc([C@@H]2c3cc4c(cc3[C@@H](O[C@@H]3O[C@@H]5CO[C@@H](C)O[C@H]5[C@H](O)[C@H]3O)[C@H]3COC(=O)[C@H]23)OCO4)cc(OC)c1O,Caco-2,MTS,72 h,14
Cn1nnc2c(Cl)ncn2c1=O,U-118-MG,resazurin,7 days,60
Cc1nc(Nc2ncc(C(=O)Nc3c(C)cccc3Cl)s2)cc(N2CCN(CCO)CC2)n1,F180,MTT,48 h,32.2
CCOc1cc(OCC)cc(C(=O)O[C@@H]2CN3Cc4c(cc5c(c4OC)OCO5)[C@@]24C=C[C@H](OC)C[C@@H]34)c1,A2780,WST-1,,7.8
Cc1cccc(-n2ncc(Br)c(Br)c2=O)c1,NCI-H2122,resazurin,96 h,1.26
O=c1cc(-c2ccc(O)c(O)c2)oc2cc(O)cc(O)c12,RD,WST-1,48 h,16
Cn1nnc2c(-c3ccccc3)ncn2c1=O,U-118-MG,resazurin,7 days,3
CC(=O)O[C@H]1C(=O)[C@@]2(C)[C@H]([C@H](OC(=O)c3ccccc3)[C@]3(O)C[C@H](OC(=O)[C@H](O)[C@@H](NC(=O)c4ccccc4)c4ccccc4)C(C)=C1C3(C)C)[C@]1(OC(C)=O)CO[C@@H]1C[C@@H]2O,LLC-PK1,MTT,72 h,0.73
O=C(O)CCCc1ccccc1,LoVo,MTT,72 h,> 50
CC(C)c1cc(C(=O)N2Cc3ccccc3C2)c(O)c2c1C(=O)C(C)(C)C2,UMUC3,ATP luminescence,72 h,51.9
Cn1nnc2c(C(=O)N3CCCC3)ncn2c1=O,U-118-MG,resazurin,7 days,136
COc1ccc(-c2nn(-c3ccc(S(C)(=O)=O)cc3)cc2/C=N/N=c2\[nH]c(-c3ccc(Br)cc3)cs2)cc1,F180,MTT,48 h,59.6
COc1cccc2c1C(=O)c1c(O)c3c(c(O)c1C2=O)C[C@@](O)(C(=O)CO)C[C@@H]3O[C@H]1C[C@H](N)[C@H](O)[C@H](C)O1,Caco-2,MTT,24 h,12.3
CC(C)c1cc(C(=O)N2Cc3ccccc3C2)c(O)c2c1C(=O)C(F)(F)C2,UMUC3,ATP luminescence,72 h,> 100
Cc1cc(Nc2ncc(Cl)c(Nc3ccccc3S(=O)(=O)C(C)C)n2)c(OC(C)C)cc1C1CCNCC1,RD,,72 h,2.18
CC(C)c1cc(C(=O)N2Cc3ccccc3C2)c(O)c2c1C(=O)C(C(F)(F)F)C2 (stereo not shown),UMUC3,ATP luminescence,72 h,59.6
CS(=O)(=O)c1ccc(-n2cc(C=N/N=c3\[nH]c(-c4ccc(Br)cc4)cs3)c(-c3ccc([N+](=O)[O-])cc3)n2)cc1,F180,MTT,48 h,36.6
